Assay results as given in ChEMBL document CHEMBL1146071, “2,4-diaminopyrimidine derivatives as potent growth hormone secretagogue receptor antagonists” (J Med Chem, 2006).

Assays:
[1] = biological target: T1, Growth hormone secretagogue receptor type 1 (Homo sapiens, UniProt Q92847); test: Antagonist activity at human GHS receptor by inhibition of ghrelin-induced intracellular calcium flux in CHOK cells; assay type: functional, cell-based
How it was run: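 CHO-K cells stably expressing human GHS-R, grown in Ultra-CHO medium with 1% dialyzed FCS and 400 µg/mL G418, plated to confluency overnight. Loaded with Fluo-4 AM plus probenecid for 1-3 h in the dark at RT, then washed. On FLIPR (ex 488/em 520 nm), compound added first and read 3 min, then ghrelin added and read another 3 min. Duplicate or triplicate wells; sigmoidal fit for IC50.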

[2] = biological target: T1, Growth hormone secretagogue receptor type 1; test: Displacement of [125I]ghrelin from human GHS receptor expressed in CHOK cells; assay type: cell-based
How it was run: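 Membranes from CHO-K cells expressing human ghrelin receptor, prepared by sonication and a 60000g spin. Filtered onto PEI-soaked GF/C, washed cold, scintillation counted; percent inhibition, sigmoidal fit for IC50.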

[3] = Plasma concentration in Sprague-Dawley rat at 30 mg/kg, ip after 1 hr; assay type: ADME, organism-based; parameters: dose 30 mg/kg, route intraperitoneal
How it was run: (§1)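 Rats given 30 mg/kg ip. Brain (µg/g) and plasma levels measured at 1 and 8 h after dosing.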

[4] = Concentration in Sprague-Dawley rat brain at 30 mg/kg, ip after 8 hrs; assay type: ADME, organism-based; parameters: dose 30 mg/kg, route intraperitoneal; conditions: read-out: Ct; how it was run: as §1
[5] = Plasma concentration in Sprague-Dawley rat at 30 mg/kg, ip after 8 hrs; assay type: ADME, organism-based; parameters: dose 30 mg/kg, route intraperitoneal; how it was run: as §1
[6] = Concentration in Sprague-Dawley rat brain at 30 mg/kg, ip after 1 hr; assay type: ADME, organism-based; parameters: dose 30 mg/kg, route intraperitoneal; conditions: read-out: Ct; how it was run: as §1
[7] = Cmax in Sprague-Dawley rat at 5 mg/kg, iv; assay type: ADME, organism-based; parameters: dose 5 mg/kg, route intravenous; conditions: in vivo
How it was run: (§2)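 Rats dosed at 5 mg/kg: iv for AUC (µg·h/mL), clearance (L/h·kg) and Cmax (µg/mL); oral for bioavailability unless stated otherwise. Brain (µg/g) and plasma levels taken at 1 and 8 h. Mean of n = 3.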

[8] = Plasma concentration in Sprague-Dawley rat at 5 mg/kg after 1 hr; assay type: ADME, organism-based; parameters: dose 5 mg/kg; how it was run: as §2
[9] = Concentration in Sprague-Dawley rat brain at 5 mg/kg after 1 hr; assay type: ADME, organism-based; parameters: dose 5 mg/kg; conditions: read-out: Ct; how it was run: as §2
[10] = Half life in Sprague-Dawley rat at 5 mg/kg; assay type: ADME, organism-based; parameters: dose 5 mg/kg; conditions: in vivo; how it was run: as §2
[11] = Plasma clearance in Sprague-Dawley rat at 5 mg/kg, iv; assay type: ADME, organism-based; parameters: dose 5 mg/kg, route intravenous; how it was run: as §2
[12] = Oral bioavailability in Sprague-Dawley rat at 5 mg/kg; assay type: ADME, organism-based; conditions: in vivo; how it was run: as §2
[13] = AUC in Sprague-Dawley rat at 5 mg/kg, iv; assay type: ADME, organism-based, Plasma; parameters: dose 5 mg/kg, route intravenous; conditions: Sprague-Dawley, plasma; how it was run: as §2

T1 sequence (Q92847 whole entry): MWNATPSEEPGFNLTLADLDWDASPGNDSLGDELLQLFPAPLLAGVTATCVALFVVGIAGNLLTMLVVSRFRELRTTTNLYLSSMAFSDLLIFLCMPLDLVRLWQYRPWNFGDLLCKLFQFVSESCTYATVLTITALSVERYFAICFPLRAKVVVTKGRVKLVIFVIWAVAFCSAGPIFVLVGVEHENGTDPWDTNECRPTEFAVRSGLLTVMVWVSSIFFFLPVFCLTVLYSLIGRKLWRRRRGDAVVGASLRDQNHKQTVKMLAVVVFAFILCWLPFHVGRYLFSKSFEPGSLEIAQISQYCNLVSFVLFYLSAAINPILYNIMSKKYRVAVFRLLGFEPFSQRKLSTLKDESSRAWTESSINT

IC50 [1] | IC50 [2] | SMILES | further results
42 nM | 5.7 nM | CCc1nc(N)nc(N)c1-c1ccc(NCc2ccc(S(C)(=O)=O)cc2)c(Br)c1 | 
170 nM | 6.3 nM | Nc1nc(N)c(-c2ccc(NCc3csc(Cl)c3)cc2)c(COCc2ccccc2)n1 | 
780 nM | 160 nM | CCc1nc(N)nc(N)c1-c1ccc(NCc2ccc(C#N)cc2)cc1 | 
320 nM | 43 nM | Nc1nc(N)c(-c2ccc(NCc3ccc(Cl)s3)cc2)c(COCc2ccccc2)n1 | 
3610 nM | 83 nM | N#Cc1ccc(COc2ccc(-c3c(N)nc(N)nc3COCc3ccccc3)cc2)cc1 | 
120 nM | 9.8 nM | CCc1nc(N)nc(N)c1-c1ccc(CNc2ccc(S(C)(=O)=O)cc2)cc1 | 
3350 nM | 3170 nM | Nc1nc(N)c(-c2ccc(NCc3ccc(Cl)cc3)cc2)c(CCc2ccccc2)n1 | concentration at 1 h [3]: 800 ng/mL; concentration at 8 h [4]: 400 ng/g; concentration at 8 h [5]: 90 ng/mL; concentration at 1 h [6]: 1340 ng/g
97 nM | 2.9 nM | Nc1nc(N)c(-c2ccc(NCc3ccc(C(F)(F)F)cc3)cc2)c(COCc2ccccc2)n1 | 
12 nM | 7.4 nM | CCc1nc(N)nc(N)c1-c1ccc(NCc2ccc(S(C)(=O)=O)cc2)cc1 | Cmax [7]: 320 ng/mL; concentration at 1 h [8]: 1020 ng/mL; concentration at 1 h [9]: 50 ng/g; half-life [10]: 6.6 h; clearance [11]: 15.7 mL/min/kg; bioavailability [12]: 52%; AUC [13]: 2800 ng·h/mL
3150 nM | 300 nM | CCc1nc(N)nc(N)c1-c1ccc(CNc2ccc(Cl)cc2)cc1 | 
980 nM | 50 nM | Nc1nc(N)c(-c2ccc(NCc3ccccc3)cc2)c(COCc2ccccc2)n1 | 
85 nM | 1 nM | Nc1nc(N)c(-c2ccc(NCc3cc(F)c(S(=O)(=O)C(F)(F)F)c(F)c3)cc2)c(COCc2ccccc2)n1 | 
7.2 nM |  | CS(=O)(=O)c1ccc(CNc2ccc(-c3c(N)nc(N)nc3COCc3ccccc3)cc2)cc1 | 
45 nM | 2.4 nM | CCc1nc(N)nc(N)c1-c1ccc(NCc2cc(F)c(S(C)(=O)=O)c(F)c2)cc1 | 
780 nM | 130 nM | Nc1nc(N)c(-c2ccc(NCc3cnc4ccccc4c3)cc2)c(COCc2ccccc2)n1 | 
23 nM | 11 nM | CCc1nc(N)nc(N)c1-c1ccc(NCc2ccc([N+](=O)[O-])cc2)cc1 | Cmax [7]: 140 ng/mL; concentration at 1 h [8]: 270 ng/mL; concentration at 1 h [9]: 530 ng/g; half-life [10]: 5.5 h; clearance [11]: 43.3 mL/min/kg; bioavailability [12]: 68%; AUC [13]: 1600 ng·h/mL
32 nM | 3.7 nM | CCc1nc(N)nc(N)c1-c1ccc(N(C)Cc2ccc(S(C)(=O)=O)cc2)cc1 | Cmax [7]: 430 ng/mL; concentration at 1 h [8]: 1280 ng/mL; concentration at 1 h [9]: 40 ng/g; half-life [10]: 3.8 h; clearance [11]: 16.5 mL/min/kg; bioavailability [12]: 53%; AUC [13]: 2700 ng·h/mL
110 nM | 13 nM | CCc1nc(N)nc(N)c1-c1ccc(NCc2ccc(C(C)O)cc2)cc1 (stereo not given) | 
